Reference: ChEMBL document CHEMBL4219075, “Synthesis and evaluation of novel dolastatin 10 derivatives for versatile conjugations” (Bioorg Med Chem, 2018)
Activity calls are given as the source filed them. No cut-off for these calls is given here. Non-standard residues stand in square brackets, D forms with d. Residues, ends and D or L forms follow the SMILES beside them. *: point of attachment. Dolaproine = CO[C@@H]([C@@H]1CCCN1)[C@@H](C)C(=O)O; Dil = CC[C@H](C)[C@H](NC)[C@@H](CC(=O)O)OC; X1 = C[C@@H](N*)[C@@H](O)c1ccccc1; NMeV = CN[C@H](C(=O)O)C(C)C

How the values were obtained:
[1] = Permeability of the compound at 200 umol/L after 5 hrs by PAMPA; format: ADME; details: read-out: permeability
How it was run: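 Compound solution in the donor (receiver-plate) wells; 20% MeOH in PBS in the pre-coated filter-plate wells. The assembly was incubated 5 h at room temperature. Donor and acceptor concentrations were measured by LC-MS. Permeability was calculated from filter area 0.3 cm², donor 0.32 mL, acceptor 0.2 mL, t = 18,000 s and equilibrium concentration.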

A549 = experiment: Cytotoxicity against human A549 cells after 2 days by cell titer 96 aqueous one solution based assay; format: functional; details: A549, 48 h
How it was run: (§1)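 Cells (DMEM + 10% heat-inactivated FBS for SKOV-3 and A549) seeded at about 5000−50000/well and held overnight at 37°C, 5% CO2. DMSO stocks were diluted into medium with 1% FBS and no folic acid. Compounds at various concentrations were added in triplicate and incubated 2 days. MTS reagent was added for 1–2 h, absorbance read at 490 nm, and percent survival calculated versus untreated wells.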

SK-OV-3 = experiment: Cytotoxicity against human SKOV3 cells after 2 days by cell titer 96 aqueous one solution based assay; format: functional; details: SK-OV-3, 48 h; how it was run: as §1
Sus scrofa [2] = species on record: Sus scrofa; experiment: Inhibition of porcine brain tubulin polymerization measured every minute for 60 mins by absorbance spectroscopic analysis
How it was run: (§2)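 Fluorescence-based HTS kit assay run with porcine brain tubulin at about 100 µg per well in general tubulin buffer. Compound at 3, 1 or 0.3 µM final, in duplicate, added at the start. Run at 37°C for 60 min, reading OD 360 nm (emission 450 nm) each minute. Polymerization compared with buffer-treated tubulin.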

L1210 = experiment: Cytotoxicity against mouse L1210 cells after 2 days by cell titer 96 aqueous one solution based assay; format: functional; details: L1210, 48 h
How it was run: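 Mouse L1210 leukemia cells in RPMI-1640 + 10% heat-inactivated FBS were seeded at about 5000−50000/well and incubated overnight at 37°C, 5% CO2. Compounds were diluted in RPMI with 1% FBS and no folic acid, added at various concentrations in triplicate, and incubated 2 days. MTS was added for 1–2 h, A490 read, and survival expressed relative to untreated controls.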

[3] = Ratio of IC50 for human SKOV3 cells to IC50 for porcine brain tubulin polymerization
Sus scrofa [4] = species on record: Sus scrofa; experiment: Inhibition of porcine brain tubulin polymerization at 0.3 to 3 uM measured every minute for 60 mins by absorbance spectroscopic analysis; how it was run: as §2

Compound | Papp at 5 h, 200 µM [1] [nm/s] | IC50 (A549) [nM] | IC50 (SK-OV-3) [nM] | inhibition (Sus scrofa [2]) | IC50 (L1210) [nM] | Ratio IC50 [3] | inhibition (Sus scrofa [4])
CC[C@H](C)[C@@H]([C@@H](CC(=O)N1CCC[C@H]1[C@H](OC)[C@@H](C)C(=O)N[C@@H](Cc1ccccc1)c1nc(C(=O)N(C)CCN)cs1)OC)N(C)C(=O)[C@@H](NC(=O)[C@H](C(C)C)N(C)C)C(C)C | 0.72 | 0.81 | 0.56 | Active | 12 | – | –
CCNC(=O)c1csc([C@H](Cc2ccccc2)NC(=O)[C@H](C)[C@@H](OC)[C@@H]2CCCN2C(=O)C[C@@H](OC)[C@H]([C@@H](C)CC)N(C)C(=O)[C@@H](NC(=O)[C@H](C(C)C)N(C)C)C(C)C)n1 | 17 | 0.74 | 0.55 | Active | 6.5 | – | –
CC[C@H](C)[C@@H]([C@@H](CC(=O)N1CCC[C@H]1[C@H](OC)[C@@H](C)C(=O)N[C@H](C)[C@@H](O)c1ccccc1)OC)N(C)C(=O)[C@@H](NC(=O)[C@@H](NC)C(C)C)C(C)C (H-[NMeV]V[Dil][Dolaproine]-X1) | 0.79 | 1.3 | 0.66 | – | 2.1 | – | –
CC[C@H](C)[C@@H]([C@@H](CC(=O)N1CCC[C@H]1[C@H](OC)[C@@H](C)C(=O)N[C@@H](Cc1ccccc1)c1nc(C(=O)NCCO)cs1)OC)N(C)C(=O)[C@@H](NC(=O)[C@H](C(C)C)N(C)C)C(C)C | 0.2 | 1.7 | 4.7 | Active | 28 | – | –
CC[C@H](C)[C@@H]([C@@H](CC(=O)N1CCC[C@H]1[C@H](OC)[C@@H](C)C(=O)N[C@@H](Cc1ccccc1)c1nc(C(=O)NCCc2ccc(N)cc2)cs1)OC)N(C)C(=O)[C@@H](NC(=O)[C@H](C(C)C)N(C)C)C(C)C | 3 | 1.1 | 0.27 | – | 4.1 | >30 | Active
CC[C@H](C)[C@@H]([C@@H](CC(=O)N1CCC[C@H]1[C@H](OC)[C@@H](C)C(=O)N[C@@H](Cc1ccccc1)c1nc(C(=O)N(C)CCS)cs1)OC)N(C)C(=O)[C@@H](NC(=O)[C@H](C(C)C)N(C)C)C(C)C | 11 | 1.2 | 1.1 | Active | 7 | – | –
CCOC(=O)c1csc([C@H](Cc2ccccc2)NC(=O)[C@H](C)[C@@H](OC)[C@@H]2CCCN2C(=O)C[C@@H](OC)[C@H]([C@@H](C)CC)N(C)C(=O)[C@@H](NC(=O)[C@H](C(C)C)N(C)C)C(C)C)n1 | 32 | – | 0.024 | Active | – | – | –
CC[C@H](C)[C@@H]([C@@H](CC(=O)N1CCC[C@H]1[C@H](OC)[C@@H](C)C(=O)N[C@@H](Cc1ccccc1)c1nc(C(=O)NCCS)cs1)OC)N(C)C(=O)[C@@H](NC(=O)[C@H](C(C)C)N(C)C)C(C)C | 11 | 1.9 | 0.44 | Active | 31 | – | –
CC[C@H](C)[C@@H]([C@@H](CC(=O)N1CCC[C@H]1[C@H](OC)[C@@H](C)C(=O)N[C@@H](Cc1ccccc1)c1nc(C(=O)OCCS)cs1)OC)N(C)C(=O)[C@@H](NC(=O)[C@H](C(C)C)N(C)C)C(C)C | 0.05 | 6.9 | 0.13 | Active | 14 | – | –
CC[C@H](C)[C@@H]([C@@H](CC(=O)N1CCC[C@H]1[C@H](OC)[C@@H](C)C(=O)N[C@@H](Cc1ccccc1)c1nc(C(=O)OCCO)cs1)OC)N(C)C(=O)[C@@H](NC(=O)[C@H](C(C)C)N(C)C)C(C)C | 0.4 | 1.8 | 0.086 | Active | 4.7 | – | –
CC[C@H](C)[C@@H]([C@@H](CC(=O)N1CCC[C@H]1[C@H](OC)[C@@H](C)C(=O)N[C@@H](Cc1ccccc1)c1nc(C(=O)N(C)CCO)cs1)OC)N(C)C(=O)[C@@H](NC(=O)[C@H](C(C)C)N(C)C)C(C)C | 0.77 | 1.6 | 1.5 | Active | 8.5 | – | –
CC[C@H](C)[C@@H]([C@@H](CC(=O)N1CCC[C@H]1[C@H](OC)[C@@H](C)C(=O)N[C@@H](Cc1ccccc1)c1nc(C(=O)N(C)CCNC)cs1)OC)N(C)C(=O)[C@@H](NC(=O)[C@H](C(C)C)N(C)C)C(C)C | < 0.01 | 1.9 | 0.19 | Active | 14 | – | –
CC[C@H](C)[C@@H]([C@@H](CC(=O)N1CCC[C@H]1[C@H](OC)[C@@H](C)C(=O)N[C@@H](Cc1ccccc1)c1nc(C(=O)NCCc2ccc(O)cc2)cs1)OC)N(C)C(=O)[C@@H](NC(=O)[C@H](C(C)C)N(C)C)C(C)C | 3.6 | 1.3 | 0.37 | Active | 5.6 | – | –
CC[C@H](C)[C@@H]([C@@H](CC(=O)N1CCC[C@H]1[C@H](OC)[C@@H](C)C(=O)N[C@@H](Cc1ccccc1)c1nc(C(=O)NCCN)cs1)OC)N(C)C(=O)[C@@H](NC(=O)[C@H](C(C)C)N(C)C)C(C)C | 0.56 | > 10 | > 10 | – | > 50 | >30 | Active
CC[C@H](C)[C@@H]([C@@H](CC(=O)N1CCC[C@H]1[C@H](OC)[C@@H](C)C(=O)N[C@@H](Cc1ccccc1)c1nc(C(=O)NCCNC)cs1)OC)N(C)C(=O)[C@@H](NC(=O)[C@H](C(C)C)N(C)C)C(C)C | 0.04 | 9.9 | > 10 | Active | 27 | – | –
CC[C@H](C)[C@@H]([C@@H](CC(=O)N1CCC[C@H]1[C@H](OC)[C@@H](C)C(=O)N[C@@H](Cc1ccccc1)c1nc(C(=O)OCCN)cs1)OC)N(C)C(=O)[C@@H](NC(=O)[C@H](C(C)C)N(C)C)C(C)C | 0.07 | 0.83 | 0.85 | Active | 29 | – | –
